Source: PubChem
The list is not random: actives were taken first. Their share in the collection is about 0.89%.
V-ATPase pH = regulators of yeast V-ATPase proton pumping, primary screen, pHLuorin cytosolic pH fluorescence. S. cerevisiae. response, % at 10 µM. 0.37% of 350,000 active. AID 504577, 2011; in the data active = response mostly above about 7.3%, no sharp cut-off; inactive = mostly below about 5.4%; note: actives read high
XiGFP reactiv = activators of inactive X chromosome reactivation, primary screen, imaging, XiGFP fibroblasts, GFP high-content imaging, set 2. activation, % at 7.58 µM. AID 743238, 2013. 0.055% of 360,000 active. XiGFP mouse fibroblasts, % GFP-positive cells imaging, 3 d; cells co-treated with 5-aza-dC sensitizer; scaled so ellipticine positive control = 100%;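 active = mean normalized replicate activation at least 10% and every replicate at or above 10%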;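 note: 0% = median of on-plate neutral control wells and 100% = ellipticine 6 µM median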
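Assay system: SV40-immortalized XiGFP fibroblast cells, line 68-5-11; buffer or medium: DMEM plus 5-aza-dC sensitizer; compound: one concentration, pinned; timing: compounds 3 days, fix/stain 15 min at room temperature; benchmarks: positive control ellipticine, 6 µM final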
MIN6 prolif-1 = inducers of MIN6 beta-cell proliferation, primary screen, ATP luminescence, uHTS; MIN6 cells proliferation, ATPlite luminescence, 48 h; cells starved in 0.2% serum; 100% = growth in 10% serum; proliferation, % at 10 µM; 0.29% of 330,000 active; AID 2380, 2010;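 active = compounds whose signal lies at least 3.5 SD above the mean of all wells on their plate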;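 note: 0% = DMSO-treated cells in low-serum medium and 100% = 10% serum control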
Arrestin-AP2 inh = inhibitors of beta-arrestin/AP2 binding, primary screen, biochemical, GPCR trafficking, flow cytometry; beta-arrestin 1 C-terminal peptide binding to AP2 beta2-adaptin appendage (human); FITC-arrestin peptide / GST-AP2 beads; AP2 beta2 appendage carries R879A mutation; inhibition, % at 10 µM; 0.31% of 340,000 active; AID 504490, 2011;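 active = inhibition above a set limit, near 3 SD of compounds lacking own fluorescence, cut at about 54% in these data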;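 note: plate controls were DMSO wells for no effect and 5 µM unlabelled arrestin peptide for full effect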
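Assay system: GST-AP2 R879A bound to glutathione beads, E. coli-expressed; Medium: PBS with 0.05% Tween 20 and 0.1% BSA; Also added: fluorescein-tagged arrestin peptide at 50 nM final; Timing: 12 min plus 1 h, RT; Measured by: flow cytometry, FL1 (488/535 nm); Evaluation: percent drop in bead-associated FITC signal.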
NTR1 agonist = agonists of human NTR1, primary screen, imaging, U2OS cells, beta-arrestin-GFP, high content. Neurotensin receptor type 1 (Homo sapiens), P30989. NTR1-U2OS beta-arrestin-GFP spot imaging, agonist mode. activation, % at 20 µM. 0.17% of 330,000 active;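 active = activation at or above 40% of the spot to cytoplasm intensity ratio, with at least 20 cells analyzed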;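 note: 0% = DMSO without peptide and 100% = 100 nM NTR1 peptide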
Target sequence (P30989 whole entry, looked up): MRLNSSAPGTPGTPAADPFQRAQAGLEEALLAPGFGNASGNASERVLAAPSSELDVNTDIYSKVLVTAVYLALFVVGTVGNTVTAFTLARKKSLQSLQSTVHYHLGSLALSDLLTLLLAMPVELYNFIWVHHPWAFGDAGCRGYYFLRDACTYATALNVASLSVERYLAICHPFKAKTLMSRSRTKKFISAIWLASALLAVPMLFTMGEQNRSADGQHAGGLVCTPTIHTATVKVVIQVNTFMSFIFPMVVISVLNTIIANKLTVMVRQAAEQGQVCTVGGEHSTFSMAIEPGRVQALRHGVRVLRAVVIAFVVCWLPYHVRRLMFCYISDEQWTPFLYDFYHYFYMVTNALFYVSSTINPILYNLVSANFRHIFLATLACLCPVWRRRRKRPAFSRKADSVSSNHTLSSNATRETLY
T cell modulator = modulators of CD8 T cell-vesicle binding, primary screen, mouse 2C CD8+ T cells, flow cytometry. response (vesicle binding), % at 7 µM. 2C CD8+ T cell-vesicle binding; stronger effect = lower value. 0.068% of 330,000 active;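 active = response, share of CD8 T cells binding vesicles, and their 90th percentile fluorescence all below set limits, cut at about 80% in these data, passing the limit was not always enough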;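 note: values below 100% mean blocked vesicle binding to the CD8+ T cells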
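Assay system: 2C TCR transgenic mouse naive CD8+ T cells, MACS-purified | Read-out: CD8+ gate FL2 mean fluorescence as % of same-row positive control | Signal: High-throughput flow cytometry with anti-B7-1 and anti-CD8 staining | Timing: Binding step 1.5 h, 37 °C, antibody labelling 20 min, ice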
MIN6 prolif-2 = inducers of beta-cell proliferation in MIN6, confirmation, MIN6 cells, mouse; shares compounds with MIN6 prolif-1; ATPlite luminescence, 48 h; cells kept in 0.2% serum; scaled between 0.2% and 10% serum; proliferation increase, % at 50 µM; 920 tested, under 10 active; AID 463095, 2010;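 active = proliferation increase above 40% at any of the four tested concentrations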
* = called active by the depositor.

Results for CC1CCCCN1c1ncnc(N)c1[N+](=O)[O-] (centres undefined) ?
V-ATPase pH: -2; XiGFP reactiv: 0; MIN6 prolif-1: 8.8*; Arrestin-AP2 inh: 6; NTR1 agonist: 2; T cell modulator: 184; MIN6 prolif-2: 12

What do the screens show for `CCc1ccc(NC(=O)c2ccc3c(=O)n4c(nc3c2)CCCCC4)cc1`?
V-ATPase pH: -2; XiGFP reactiv: 0; MIN6 prolif-1: -4; Arrestin-AP2 inh: 4; NTR1 agonist: 10; T cell modulator: 195

How did O=C(NCCN1CCOCC1)c1ccccc1Cl do in these assays?
V-ATPase pH: 1; XiGFP reactiv: 0; MIN6 prolif-1: -2; Arrestin-AP2 inh: 4; NTR1 agonist: -1; T cell modulator: 229

Results for COCCc1ncc(CN2CCCCC2C(=O)Nc2ccc(Oc3ccccc3)nc2)cn1 (centres undefined) ?
V-ATPase pH: -2; XiGFP reactiv: 0; MIN6 prolif-1: 10*; Arrestin-AP2 inh: -2; NTR1 agonist: 0; T cell modulator: 126; MIN6 prolif-2: -2

What do the screens show for `O=C(O)C1CCCCC1C(=O)NCCCc1ccccc1` (centres undefined)?
V-ATPase pH: 1; MIN6 prolif-1: 9.0*; Arrestin-AP2 inh: -1; NTR1 agonist: 1; T cell modulator: 589; MIN6 prolif-2: -3

Results for COCC#Cc1cnc2c(c1)C(=O)N([C@@H](C)CO)C[C@@H](C)[C@H](CN(C)S(C)(=O)=O)O2 ?
XiGFP reactiv: -1

What do the screens show for `O=C1CCCCCCC1Sc1ccccc1[N+](=O)[O-]` (centres undefined)?
V-ATPase pH: -1; MIN6 prolif-1: 6.2*; Arrestin-AP2 inh: 5; NTR1 agonist: 0; T cell modulator: 251; MIN6 prolif-2: -4

Results for CC(=O)Nc1ccc(CN2CCCCCC2)cc1 ?
V-ATPase pH: -4; XiGFP reactiv: 0; MIN6 prolif-1: 5.5*; Arrestin-AP2 inh: 13; NTR1 agonist: 0; T cell modulator: 209; MIN6 prolif-2: 2

Results for CC1CC(C)CN(C(=O)c2cc(S(=O)(=O)N3CCCCC3)ccc2Cl)C1 (centres undefined) ?
V-ATPase pH: -1; XiGFP reactiv: 0; MIN6 prolif-1: 14*; Arrestin-AP2 inh: 7; NTR1 agonist: 0; T cell modulator: 294; MIN6 prolif-2: -5

Results for Cc1ccccc1OCC(=O)NC1CCCCCCC1 ?
V-ATPase pH: 3; XiGFP reactiv: 0; MIN6 prolif-1: 6.0*; Arrestin-AP2 inh: 2; NTR1 agonist: 2; T cell modulator: 268; MIN6 prolif-2: -6

How did CC(=O)N1N=C(c2ccc(Cl)cc2)OC12CCCC2 do in these assays?
V-ATPase pH: 1; XiGFP reactiv: 0; MIN6 prolif-1: 7.3*; Arrestin-AP2 inh: 3; NTR1 agonist: 0; T cell modulator: 74; MIN6 prolif-2: -2

How did Cc1ccccc1NS(=O)(=O)c1ccc(C(=O)NCC(c2ccco2)N(C)C)cc1 (centres undefined) do in these assays?
V-ATPase pH: 1; XiGFP reactiv: 0; MIN6 prolif-1: 12*; Arrestin-AP2 inh: -1; NTR1 agonist: -1; T cell modulator: 203; MIN6 prolif-2: -3

How did CC(C)C#Cc1cnc2c(c1)C(=O)N([C@@H](C)CO)C[C@H](C)[C@H](CN(C)C(=O)Nc1ccccc1F)O2 do in these assays?
XiGFP reactiv: 0

How did CC(C)NC(=O)N(C)C[C@H]1OCCCC[C@@H](C)Oc2ccc(NS(=O)(=O)c3cn(C)cn3)cc2C(=O)N([C@@H](C)CO)C[C@H]1C do in these assays?
XiGFP reactiv: 0

How did C[C@H]1CN([C@@H](C)CO)C(=O)Cc2cc(NS(=O)(=O)c3ccc(Cl)cc3)ccc2O[C@H]1CN(C)Cc1ccc(C(=O)Nc2ccccc2N)cc1 do in these assays?
XiGFP reactiv: 0

What do the screens show for `COc1cc(/C=C/c2[nH]c(=O)[nH]c(=O)c2[N+](=O)[O-])cc(OC)c1O`?
V-ATPase pH: -3; XiGFP reactiv: 0; MIN6 prolif-1: 5.7*; Arrestin-AP2 inh: 2; NTR1 agonist: 0; T cell modulator: 177; MIN6 prolif-2: -4

What do the screens show for `Cc1ccc(S(=O)(=O)NCCC(=O)N2CCN(S(=O)(=O)c3ccccc3)CC2)cc1C`?
V-ATPase pH: 0; XiGFP reactiv: 0; MIN6 prolif-1: 0; Arrestin-AP2 inh: 13; NTR1 agonist: 0; T cell modulator: 313

What do the screens show for `CC(C)c1cc(=O)[nH]c(N2CCN(Cc3ccc4c(c3)OCO4)CC2)n1`?
V-ATPase pH: -4; XiGFP reactiv: 1; MIN6 prolif-1: 8.7*; Arrestin-AP2 inh: 31; NTR1 agonist: 0; T cell modulator: 409; MIN6 prolif-2: -2

What do the screens show for `Cc1ccc(S(=O)(=O)Nc2cc(S(=O)(=O)N3CCOCC3)ccc2NCC2CCCO2)cc1` (centres undefined)?
V-ATPase pH: -3; XiGFP reactiv: 5; MIN6 prolif-1: 15*; Arrestin-AP2 inh: 14; NTR1 agonist: 4; T cell modulator: 446; MIN6 prolif-2: 4

What do the screens show for `CO[C@@H]1CN(C)C(=O)c2cc(NS(C)(=O)=O)ccc2OC[C@@H](C)N(CC2CCCCC2)C[C@H]1C`?
XiGFP reactiv: 0

How did CC(C)CNC(=O)CN(C1CCCCC1)S(=O)(=O)c1ccccc1 do in these assays?
V-ATPase pH: -1; MIN6 prolif-1: 9.1*; Arrestin-AP2 inh: 1; NTR1 agonist: 1; T cell modulator: 250; MIN6 prolif-2: 3

Results for CCCN1[C@@H]2c3ccc(-c4cccnc4)c(=O)n3C[C@H]1[C@H](CO)[C@H]2C(=O)NC1CCCC1 ?
XiGFP reactiv: 0

How did C/C=C/c1ccc([C@H]2[C@@H](CO)N(CC3CCCC3)[C@H]2CNC(=O)NC(C)C)cc1 do in these assays?
XiGFP reactiv: 0

What do the screens show for `CCOC(=O)c1c(NS(C)(=O)=O)sc2c1CCC(C)C2` (centres undefined)?
V-ATPase pH: 6; MIN6 prolif-1: 7.3*; Arrestin-AP2 inh: 5; NTR1 agonist: 0; T cell modulator: 292; MIN6 prolif-2: -6

How did Cc1noc(C)c1S(=O)(=O)Nc1ccc2c(c1)C(=O)N([C@@H](C)CO)C[C@H](C)[C@@H](CN(C)C(=O)Nc1ccc(C(F)(F)F)cc1)OCCCC[C@H](C)O2 do in these assays?
XiGFP reactiv: -1

How did Cc1onc(-c2c(Cl)cccc2Cl)c1C(=O)Nc1ccc2c(c1)OCCO2 do in these assays?
V-ATPase pH: -1; MIN6 prolif-1: 0; Arrestin-AP2 inh: -2; NTR1 agonist: 2; T cell modulator: 324
